Out of some 350,000 compounds screened, about 740 (0.21%) were called active.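 Rule for the calls: active = every replicate reaching activation of at least 50%, whatever the mean replicate activation; inconclusive = replicates that disagree or another doubt; inactive = the rest.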 Shown is part of a subset that was picked to be rich in actives.

The experiment is described as follows: increased acetylated PGC1a in cells – cell-based, U2OS, AlphaScreen, signal-increasing mode, PGC1a modulator project, primary screen (AID 651723). As to conditions: U2OS PGC1a acetylation AlphaScreen, overnight; at 15.6 µM; hits give high values. The method in brief:
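detection = AlphaScreen lysate read | assay system = U2OS cells expressing flag-PGC1a plus GCN5 | input = 7000 cells/well | dosing = one concentration | times = compound overnight at 37 °C, each detection step 1 h RT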
For orientation: Bead proximity is the source of the signal in Alpha formats.
As to `CN(C)CC1Oc2ccccc2OC1(O)c1ccccc1` (configuration not stated), the activation is 249% (active). For `CC(=O)OC1C2(CC3N4C(=O)C5(CO)SSC4(CC31O)C(=O)N5C)OC(C)C(C)(C)C2=O` (configuration not stated) the value was -60.7% (inactive); for `O=C(CSC1c2ccccc2-c2ccccc21)N/N=C/c1ccccc1`, 73% (active). Take `CCC(C)(O)C(=O)OC1C(=O)OC2CC3C(C)=CC(=O)C(O)C3(C)C3C4(O)OCC23C1C(C)C4O` (configuration not stated): the activation was -80% (inactive). To `COC1C(O)C(C)OC(OC2CCC3(C=O)C(CCC4C3CCC3(C)C(C5=CC(=O)OC5)CCC43O)C2)C1O` (configuration not stated) belongs -82.1% (inactive).

In the case of `c1ccc(C(CN2CCCCC2)c2ccccc2)cc1`, the activation is -40.7% (inactive).

`O=C(c1cc(S(=O)(=O)N2CCOCC2)ccc1F)N1CCC2(CC1)OCCO2`: the activation was -52.8% (inactive).

The values are drawn from PubChem BioAssay AID651723 (Broad Institute, 2012).
